According to ChEMBL document CHEMBL4052596, “Dioncophyllines C2, D2, and F and Related Naphthylisoquinoline Alkaloids from the Congolese Liana Ancistrocladus ileboensis with Potent Activities against Plasmodium falciparum and against Multiple Myeloma and Leukemia Cell Lines” (J Nat Prod, 2017):

Legend:
[1] = Induction of apoptosis in human INA-6 cells after 3 days by V-FITC/ propidium iodide staining-based flow cytometric analysis; type: functional, cell-based
Method in brief: (§1)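 INA-6 multiple myeloma cells, or mononuclear cells from the peripheral blood of healthy donors, exposed to a range of concentrations for 3 d, with melphalan as reference. Cells stained 10 min with annexin V-FITC and PI in HEPES binding buffer pH 7.4 (140 mM NaCl, 2.5 mM CaCl2), then analysed by flow cytometry. The annexin/PI double-negative fraction counted as viable, and EC50 derived from dose-response curves.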

[2] = system: Plasmodium falciparum; test: Antiprotozoal activity against erythrocytic stage of Plasmodium falciparum NF54 after 48 hrs by [3H]- hypoxanthine incorporation assay; type: functional
Method in brief: (§2)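 In vitro tests against P. falciparum NF54, T. cruzi, T. b. rhodesiense and L. donovani, with cytotoxicity on rat skeletal myoblast L6 host cells.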

[3] = system: L6; test: Cytotoxicity against rat L6 cells after 72 hrs by Alamar Blue assay; type: cell-based; conditions: L6, 72 h; method in brief: as §2
[4] = system: Trypanosoma brucei rhodesiense; test: Antiprotozoal activity against patient derived Trypanosoma brucei rhodesiense STIB 900 bloodstream form after 72 hrs by Alamar Blue assay; type: functional; conditions: STIB 900, 72 h; method in brief: as §2
[5] = Selectivity index, ratio of IC50 for rat L6 cells to IC50 for erythrocytic stage of Plasmodium falciparum NF54; type: toxicity; conditions: read-out: Ratio IC50
Method in brief: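 Ratio of the L6 cell IC50 to the P. falciparum IC50. Each IC50 is the mean of two independent assays.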

[6] = system: Trypanosoma cruzi; test: Antiprotozoal activity against trypomastigote stage of Trypanosoma cruzi Tulahuen C2C4 infected in rat L6 cells using preincubated for 96 hrs by CPRG/Nonidet-based inverted microscopy; type: functional, cell-based; method in brief: as §2
[7] = system: Leishmania donovani; test: Antiprotozoal activity against amastigote form of Leishmania donovani MHOM/ET/67/L82 after 72 hrs by Alamar Blue assay; type: functional; conditions: MHOM/ET/67/L82, 72 h; method in brief: as §2
[8] = system: Plasmodium falciparum; test: Antiprotozoal activity against erythrocytic stage of chloroquine and pyrimethamine resistant Plasmodium falciparum K1 after 48 hrs by [3H]- hypoxanthine incorporation assay; type: functional
[9] = Selectivity index, ratio of IC50 for rat L6 cells to IC50 for erythrocytic stage of chloroquine and pyrimethamine resistant Plasmodium falciparum K1; type: toxicity; conditions: read-out: Ratio IC50
Method in brief: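 Selectivity index: IC50 toward rat skeletal myoblast L6 cells (in vitro cytotoxicity, previously published method) divided by IC50 against P. falciparum K1; each IC50 is the mean of two independent assays.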

[10] = system: PBMC; test: Induction of apoptosis in human PBMC after 3 days by V-FITC/ propidium iodide staining-based flow cytometric analysis; type: cell-based; conditions: 72 h; method in brief: as §1
[11] = Resistance index, ratio of IC50 for human CEM/ADR5000 cells to IC50 for human CCRF-CEM cells; type: functional
Method in brief: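 Degree of resistance is the IC50 for CEM/ADR5000 divided by the IC50 for CCRF-CEM. Both come from resazurin viability dose-response curves over three independent experiments.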

[12] = system: CCRF-CEM; test: Growth inhibition of human CCRF-CEM cells at 10 uM by resazurin assay relative to control; type: functional; conditions: read-out: GI
Method in brief: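 Drug-sensitive CCRF-CEM leukemia cells treated at a single concentration of 10 μM, with doxorubicin as reference and DMSO vehicle (under 1.0%) as negative control. Viability read by resazurin fluorescence (ex 544, em 590 nm) relative to untreated cells. Three independent experiments, six parallel measurements each.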

[13] = system: CCRF-CEM; test: Growth inhibition of human CCRF-CEM cells by resazurin assay; type: functional, cell-based
Method in brief: (§3)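 CCRF-CEM cells and the P-glycoprotein-overexpressing multidrug-resistant subline CEM/ADR5000 treated over a range of concentrations, with doxorubicin as positive control and DMSO (under 1.0%) as negative control. Resazurin fluorescence read at ex 544/em 590 nm against untreated cells. IC50 taken from a calibration curve by linear regression. Mean ± SD of three independent experiments, six parallel measurements each.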

[14] = system: ADR5000 cell line; test: Growth inhibition of human multi-drug resistant CEM/ADR5000 cells by resazurin assay; type: functional, cell-based; method in brief: as §3

EC50 ([1]; Homo sapiens, INA-6, 72 h) [µM]	IC50 [2] [µM]	IC50 [4] [µM]	IC50 [6] [µM]	Compound	IC50 [3] [µM]	selectivity ratio [5]	IC50 [7] [µM]	further results
–	0.702	4.83	44.5	COc1cccc2c(-c3ccc(O)c4c3C[C@@H](C)N[C@H]4C)c(C)cc(OC)c12	43.3	61.7	228	–
0.22	–	–	–	COc1cccc2c(-c3ccc4c(c3O)[C@@H](C)N[C@H](C)C4)c(C)cc(OC)c12 [DIONCOPHYLLINE A]	–	–	–	Ratio IC50 [11]: 2.1; inhibition of growth at 10 µM [12]: < 50%; IC50 [13]: 0.243 µM; IC50 [14]: 0.52 µM
1.5	–	–	–	COc1cc(C)c(-c2ccc3c(c2O)[C@@H](C)N[C@H](C)C3)c2cccc(O)c12	–	–	–	–

More lines, now with the values behind:

Compound	EC50 ([1]; Homo sapiens, INA-6, 72 h) [µM]	IC50 [2] [µM]	IC50 [4] [µM]	IC50 [6] [µM]	IC50 [3] [µM]	selectivity ratio [5]	IC50 [7] [µM]	further results
COc1cccc2c(-c3ccc4c(c3O)[C@@H](C)N(C(C)=O)[C@H](C)C4)c(C)cc(OC)c12 [N-ACETYLDIONCOPHYLLINE A]	0.8	–	–	–	–	–	–	–
COc1ccc(-c2ccc3c(c2O)[C@@H](C)N(C)[C@H](C)C3)c2cc(C)cc(OC)c12	32	0.107	13.7	55	62.8	586	136	–
COc1cc2c(c(O)c1-c1c(C)cc(OC)c3c(OC)cccc13)C(C)=N[C@H](C)C2	–	6.51	22.7	104	34.9	5.4	146	–
COc1ccc(-c2ccc(O)c3c2C[C@@H](C)N[C@H]3C)c2cc(C)cc(OC)c12	21	0.09	0.585	14.6	14.5	161	107	IC50 [8]: 0.045 µM; selectivity ratio [9]: 323; EC50 [10]: 16 µM
N[C@@H](Cc1ccc(N(CCCl)CCCl)cc1)C(=O)O	2	–	–	–	–	–	–	–
COc1cc2c(c(OC)c1-c1c(C)cc(OC)c3c(OC)cccc13)[C@@H](C)N[C@@H](C)C2	4.8	0.726	0.313	12.4	30	41	25.4	–
COc1ccc(-c2ccc3c(c2O)[C@@H](C)N[C@H](C)C3)c2cc(C)cc(OC)c12	2.6	0.228	8.08	26.3	4.02	17.6	> 265	Ratio IC50 [11]: 2.9; inhibition of growth at 10 µM [12]: < 50%; IC50 [13]: 1.86 µM; EC50 [10]: 19 µM; IC50 [14]: 5.31 µM
COc1cccc2c(-c3ccc4c(c3O)[C@@H](C)N[C@H](C)C4)c(C)cc(O)c12 (stereo in doubt; M-11)	–	–	–	–	–	–	–	EC50 ([1]; ina-6): 16 µM; EC50 [10]: 50 µM
COc1cccc2c1C(=O)c1c(O)c3c(c(O)c1C2=O)C[C@@](O)(C(=O)CO)C[C@@H]3O[C@H]1C[C@H](N)[C@H](O)[C@H](C)O1 [DOXORUBICIN]	–	–	–	–	–	–	–	Ratio IC50 [11]: 1769; IC50 [13]: 0.017 µM; IC50 [14]: 30.1 µM
O=C(Cn1ccnc1[N+](=O)[O-])NCc1ccccc1 [BENZNIDAZOLE]	–	–	–	2.32	–	–	–	–
COc1cc(C)c(-c2ccc(O)c3c2C[C@@H](C)N[C@@H]3C)c2cccc(O)c12 [DIONCOPHYLLINE C]	7.5	–	–	–	–	–	–	EC50 [10]: 9 µM
COc1cccc2c(-c3ccc4c(c3O)[C@@H](C)N[C@H](C)C4)c(C)cc(O)c12 (stereo in doubt; P-11)	–	–	–	–	–	–	–	EC50 ([1]; ina-6): 2.7 µM
